Calls of active or inactive are those of the source. No cut-off for these calls is given here. Non-standard residues stand in square brackets, D forms with d. Residues, ends and D or L forms follow the SMILES beside them. dTrp(2-Me) = Cc1[nH]c2ccccc2c1C[C@@H](N)C(=O)O
Experiments:
Mus musculus [1] = assay: Increase in food intake in po dosed C57Bl6j mouse free feeding model measured in 2 hrs intervals; assay type: functional, organism-based
In short: (§1)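 Male mice (C57Bl6j, GHSr1-/- or wild-type littermates) were acclimatized 3 weeks to reversed light-dark, then individually housed 7 days and grouped (n=10-12) by baseline intake and body weight. Suspensions in 1% Pluronic F127 or vehicle were gavaged at 10 mL/kg about 1 h before dark onset. Pre-weighed food was reweighed at 2, 4, 6 and 24 h.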

[2] = Oral bioavailability in beagle dog at 2 mg/kg; assay type: ADME, organism-based, Canis lupus familiaris; details: in vivo
In short: (§2)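 Oral gavage in male HW rats, beagle dogs or CD-1 mice, vehicle Pluronic F127 in water. EDTA plasma was collected over 24 h and quantified by LC/MS/MS after acetonitrile precipitation. Cmax and bioavailability were obtained by non-compartmental analysis against IV data.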

[3] = Unbound fraction in Han-Wistar rat plasma; assay type: ADME, cell-free
Rattus norvegicus = assay: (§3) Oral bioavailability in Han-Wistar rat at 2 mg/kg; assay type: ADME, organism-based; details: in vivo; in short: as §2
[4] = target: Sodium-dependent dopamine transporter (Homo sapiens, UniProt Q01959); assay: Inhibition of DAT (unknown origin)
[5] = Cmax in Han-Wistar rat at 2 mg/kg, po; assay type: ADME, organism-based; design: dose 2 mg/kg, route oral; details: in vivo; in short: as §2
[6] = target: Voltage-gated inwardly rectifying potassium channel KCNH2 (Homo sapiens, UniProt Q12809); assay: Inhibition of human ERG at 33 uM
[7] = Unbound fraction in beagle dog plasma; assay type: ADME, cell-free, Canis lupus familiaris
[8] = Volume of distribution at steady state in CD1 mouse at 2 mg/kg, iv; assay type: ADME, organism-based; design: dose 2 mg/kg, route intravenous; details: in vivo, read-out: Vdss
In short: (§4)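 Male HW rats, beagle dogs or CD-1 mice received an IV bolus in 5% DMSO/95% hydroxypropyl-β-cyclodextrin (30% w/v). EDTA plasma was sampled over 24 h and assayed by LC/MS/MS after acetonitrile protein precipitation. CL and Vss were obtained by non-compartmental analysis.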

[9] = Clearance in Han-Wistar rat at 2 mg/kg, iv; assay type: ADME, organism-based; design: dose 2 mg/kg, route intravenous; details: in vivo; in short: as §4
[10] = Cmax in CD1 mouse at 2 mg/kg, po by LC-MS/MS method; assay type: ADME, organism-based; design: dose 2 mg/kg, route oral; details: in vivo; in short: as §2
Mus musculus [11] = assay: Reduction in free feeding level in po dosed GHS-R1a knock out C57Bl6j mouse free feeding model measured over 6 hrs; assay type: functional, organism-based; in short: as §1
[12] = Lipophilicity, logD of the compound; assay type: physicochemical; details: octanol/water
[13] = Displacement of [125I]human ghrelin from mouse GHS-R1a expressed in HEK cell membranes after 60 mins by gamma counting method; details: hek293
In short: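 HEK cell membranes stably overexpressing mouse or rat GHS-R1a (4 µg/well) incubated 60 min at rt with 20 pM [125I]human ghrelin and competing compound. Buffer: 50 mM Tris-HCl, 5 mM MgCl2, 0.01% BSA, pH 7.4, plus 10 µM methyl arachidonyl fluorophosphonate. Stopped by filtration over PEI-soaked GF/C filters with ice-cold washes, then gamma counting. IC50 is the mean of ≥2 independent determinations.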

Mus musculus [14] = assay: Reduction in free feeding level in po dosed C57Bl6j mouse free feeding model measured in first 6 hrs; assay type: functional, organism-based; in short: as §1
Mus musculus [15] = assay: Reduction in free feeding level in po dosed C57Bl6j mouse free feeding model measured over 24 hrs period; assay type: functional, organism-based; in short: as §1
[16] = Cmax in beagle dog at 2 mg/kg, po; assay type: ADME, organism-based, Canis lupus familiaris; design: dose 2 mg/kg, route oral; details: in vivo; in short: as §2
[17] = Oral bioavailability in CD1 mouse at 7 mg/kg; assay type: ADME, organism-based; details: in vivo; in short: as §2
[18] = Ratio of drug level in homogenized brain to plasma in CD1 mouse at 7 mg/kg, po measured after 6 hrs by LC-MS/MS method; assay type: ADME, organism-based; design: dose 7 mg/kg, route oral; details: read-out: BPR
In short: (§5)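 CD-1 mice dosed PO in 1% Pluronic F127. Drug was measured in homogenized brain and in plasma 6 h after dosing and expressed as a brain:plasma ratio. The free ratio used free fraction measured in mouse plasma and rat brain (brain slice or brain homogenate).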

[19] = Clearance in beagle dog at 2 mg/kg, iv; assay type: ADME, organism-based, Canis lupus familiaris; design: dose 2 mg/kg, route intravenous; details: in vivo; in short: as §4
[20] = Volume of distribution at steady state in beagle dog at 2 mg/kg, iv; assay type: ADME, organism-based, Canis lupus familiaris; design: dose 2 mg/kg, route intravenous; details: in vivo, read-out: Vdss; in short: as §4
[21] = Cmax in CD1 mouse at 7 mg/kg, po; assay type: ADME, organism-based; design: dose 7 mg/kg, route oral; details: in vivo; in short: as §2
[22] = target: Neuronal acetylcholine receptor subunit alpha-4 (Homo sapiens, UniProt P43681); assay: Inhibition of alpha4 nAChR (unknown origin)
MDR1 [23] = assay: Apparent permeability in MDCK cells expressing MDR1 at 10 uM assessed as apical to basolateral side transport; assay type: ADME, cell-based, Canis lupus familiaris; details: dog
In short: (§6)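 MDCK-MDR1 monolayers incubated with compound at 10 µM; permeability measured in both A→B and B→A directions, giving Papp A-B (x10^6 cm/s) and the efflux ratio.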

[24] = Unbound fraction in CD1 mouse plasma; assay type: ADME, cell-free
[25] = Clearance in CD1 mouse at 2 mg/kg, iv; assay type: ADME, organism-based; design: dose 2 mg/kg, route intravenous; details: in vivo; in short: as §4
[26] = Volume of distribution at steady state in Han-Wistar rat at 2 mg/kg, iv; assay type: ADME, organism-based; design: dose 2 mg/kg, route intravenous; details: in vivo, read-out: Vdss; in short: as §4
[27] = Ratio of free drug level in homogenized brain to plasma in CD1 mouse measured 6 hrs after oral dosing by LC-MS/MS method; assay type: ADME; in short: as §5
[28] = Ratio of drug level in homogenized brain to plasma in CD1 mouse at 0.9 mg/kg, po measured after 6 hrs by LC-MS/MS method; assay type: ADME, organism-based; design: dose 0.9 mg/kg, route oral; details: read-out: BPR; in short: as §5
MDR1 [29] = assay: Efflux ratio in MDCK cells expressing MDR1 at 10 uM; assay type: ADME, cell-based, Canis lupus familiaris; details: dog; in short: as §6
[30] = target: Growth hormone secretagogue receptor type 1 (Homo sapiens, UniProt Q92847); assay: Displacement of [125I]human ghrelin from human GHS-R1a expressed in HEK cell membranes after 60 mins by gamma counting method; design: species or system HEK293
[31] = as §3; assay type: ADME, organism-based; details: Han-Wistar, in vivo; in short: as §2
[32] = Cmax in Han-Wistar rat at 2 mg/kg, po by LC-MS/MS method; assay type: ADME, organism-based; design: dose 2 mg/kg, route oral; details: in vivo; in short: as §2
Mus musculus [33] = assay: Reduction in free feeding level in po dosed C57Bl6j mouse free feeding model measured during 0 to 2 hrs; assay type: functional, organism-based; in short: as §1
[34] = target: Growth hormone secretagogue receptor type 1 (Rattus norvegicus) (UniProt O08725); assay: Displacement of [125I]human ghrelin from rat GHS-R1a expressed in HEK cell membranes after 60 mins by gamma counting method; details: hek293
[35] = Oral bioavailability in CD1 mouse at 1.3 mg/kg; assay type: ADME, organism-based; details: in vivo; in short: as §2
[36] = Cmax in CD1 mouse at 1.3 mg/kg, po; assay type: ADME, organism-based; design: dose 1.3 mg/kg, route oral; details: in vivo; in short: as §2
Mus musculus [37] = assay: Reduction in free feeding level in po dosed C57Bl6j mouse free feeding model measured during 2 to 6 hrs; assay type: functional, organism-based; in short: as §1
[38] = Ratio of drug level in homogenized brain to plasma in Han-Wistar rat measured 1 hr after iv bolus then iv infusion by LC-MS/MS method; assay type: ADME, organism-based; details: read-out: BPR
In short: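 Brain:plasma ratio in homogenized brain 1 h after IV bolus followed by IV infusion. The free ratio used free fractions measured in plasma and brain (brain slice method or brain homogenate).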

Sequence of Growth hormone secretagogue receptor type 1 (Q92847 whole entry): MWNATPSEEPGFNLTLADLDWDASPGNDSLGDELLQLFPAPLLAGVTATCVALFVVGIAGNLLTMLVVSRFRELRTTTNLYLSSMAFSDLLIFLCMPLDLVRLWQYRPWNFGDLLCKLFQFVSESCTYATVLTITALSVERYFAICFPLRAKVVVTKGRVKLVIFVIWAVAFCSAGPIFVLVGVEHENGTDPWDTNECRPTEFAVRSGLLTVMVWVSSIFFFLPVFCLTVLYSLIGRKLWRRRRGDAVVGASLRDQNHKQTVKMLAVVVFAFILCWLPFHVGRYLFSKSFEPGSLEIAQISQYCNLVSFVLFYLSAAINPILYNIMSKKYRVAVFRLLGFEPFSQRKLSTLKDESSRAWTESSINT
Sequence of Voltage-gated inwardly rectifying potassium channel KCNH2 (Q12809 whole entry): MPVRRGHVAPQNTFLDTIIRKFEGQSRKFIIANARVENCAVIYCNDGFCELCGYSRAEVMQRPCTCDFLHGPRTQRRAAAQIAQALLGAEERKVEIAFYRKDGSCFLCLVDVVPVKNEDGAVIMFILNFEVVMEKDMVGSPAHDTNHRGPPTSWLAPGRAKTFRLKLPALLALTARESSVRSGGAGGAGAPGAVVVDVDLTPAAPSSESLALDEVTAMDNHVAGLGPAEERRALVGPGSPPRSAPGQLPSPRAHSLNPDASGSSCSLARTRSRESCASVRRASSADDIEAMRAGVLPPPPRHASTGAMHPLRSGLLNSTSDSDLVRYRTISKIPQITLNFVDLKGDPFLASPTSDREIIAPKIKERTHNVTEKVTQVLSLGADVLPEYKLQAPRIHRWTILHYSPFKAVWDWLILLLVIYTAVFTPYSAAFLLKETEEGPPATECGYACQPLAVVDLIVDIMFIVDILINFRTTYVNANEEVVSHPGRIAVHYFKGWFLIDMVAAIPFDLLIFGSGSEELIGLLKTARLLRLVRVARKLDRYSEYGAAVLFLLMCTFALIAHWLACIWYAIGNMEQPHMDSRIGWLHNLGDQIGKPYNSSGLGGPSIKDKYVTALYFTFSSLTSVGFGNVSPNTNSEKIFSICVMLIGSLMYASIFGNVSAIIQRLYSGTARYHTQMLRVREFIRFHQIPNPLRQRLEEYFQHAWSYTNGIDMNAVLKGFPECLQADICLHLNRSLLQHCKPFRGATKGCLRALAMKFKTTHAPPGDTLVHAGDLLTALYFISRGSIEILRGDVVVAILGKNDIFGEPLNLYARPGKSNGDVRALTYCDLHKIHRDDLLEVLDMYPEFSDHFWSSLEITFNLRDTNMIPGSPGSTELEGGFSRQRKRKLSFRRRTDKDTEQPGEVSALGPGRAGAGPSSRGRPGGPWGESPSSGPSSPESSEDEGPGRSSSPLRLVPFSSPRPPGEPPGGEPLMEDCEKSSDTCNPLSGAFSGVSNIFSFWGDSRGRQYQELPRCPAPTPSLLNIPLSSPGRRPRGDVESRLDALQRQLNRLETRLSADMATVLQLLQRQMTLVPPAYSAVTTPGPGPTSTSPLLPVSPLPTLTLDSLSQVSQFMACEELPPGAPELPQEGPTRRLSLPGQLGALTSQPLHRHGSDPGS
Sequence of Neuronal acetylcholine receptor subunit alpha-4 (P43681 whole entry): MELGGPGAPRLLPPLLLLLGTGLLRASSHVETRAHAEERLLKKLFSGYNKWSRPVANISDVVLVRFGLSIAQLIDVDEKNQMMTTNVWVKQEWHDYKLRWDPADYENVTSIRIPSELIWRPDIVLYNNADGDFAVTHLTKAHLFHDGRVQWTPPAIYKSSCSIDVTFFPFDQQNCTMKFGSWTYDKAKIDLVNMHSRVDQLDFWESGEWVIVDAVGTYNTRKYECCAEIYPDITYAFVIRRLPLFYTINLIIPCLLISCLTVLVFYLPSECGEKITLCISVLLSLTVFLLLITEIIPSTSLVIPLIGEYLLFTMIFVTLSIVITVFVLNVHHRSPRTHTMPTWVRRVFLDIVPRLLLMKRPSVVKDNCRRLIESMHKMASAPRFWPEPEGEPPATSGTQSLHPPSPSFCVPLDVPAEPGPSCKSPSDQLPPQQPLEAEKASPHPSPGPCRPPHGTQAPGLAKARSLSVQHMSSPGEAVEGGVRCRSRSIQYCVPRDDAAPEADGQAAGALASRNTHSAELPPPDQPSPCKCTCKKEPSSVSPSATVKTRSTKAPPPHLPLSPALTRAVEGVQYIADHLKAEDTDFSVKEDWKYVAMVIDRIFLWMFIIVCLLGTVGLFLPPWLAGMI
Sequence of Growth hormone secretagogue receptor type 1 (Rattus norvegicus) (O08725 whole entry, looked up): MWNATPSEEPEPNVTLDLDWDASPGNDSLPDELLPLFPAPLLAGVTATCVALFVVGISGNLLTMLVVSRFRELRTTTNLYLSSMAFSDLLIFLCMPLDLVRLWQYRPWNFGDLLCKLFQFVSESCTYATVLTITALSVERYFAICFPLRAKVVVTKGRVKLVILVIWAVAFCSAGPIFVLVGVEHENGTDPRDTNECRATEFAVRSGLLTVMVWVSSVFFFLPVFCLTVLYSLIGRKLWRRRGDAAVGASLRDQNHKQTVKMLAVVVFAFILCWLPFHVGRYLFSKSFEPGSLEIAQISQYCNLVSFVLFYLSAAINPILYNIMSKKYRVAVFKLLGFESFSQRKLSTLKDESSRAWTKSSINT
Sequence of Sodium-dependent dopamine transporter (Q01959 whole entry): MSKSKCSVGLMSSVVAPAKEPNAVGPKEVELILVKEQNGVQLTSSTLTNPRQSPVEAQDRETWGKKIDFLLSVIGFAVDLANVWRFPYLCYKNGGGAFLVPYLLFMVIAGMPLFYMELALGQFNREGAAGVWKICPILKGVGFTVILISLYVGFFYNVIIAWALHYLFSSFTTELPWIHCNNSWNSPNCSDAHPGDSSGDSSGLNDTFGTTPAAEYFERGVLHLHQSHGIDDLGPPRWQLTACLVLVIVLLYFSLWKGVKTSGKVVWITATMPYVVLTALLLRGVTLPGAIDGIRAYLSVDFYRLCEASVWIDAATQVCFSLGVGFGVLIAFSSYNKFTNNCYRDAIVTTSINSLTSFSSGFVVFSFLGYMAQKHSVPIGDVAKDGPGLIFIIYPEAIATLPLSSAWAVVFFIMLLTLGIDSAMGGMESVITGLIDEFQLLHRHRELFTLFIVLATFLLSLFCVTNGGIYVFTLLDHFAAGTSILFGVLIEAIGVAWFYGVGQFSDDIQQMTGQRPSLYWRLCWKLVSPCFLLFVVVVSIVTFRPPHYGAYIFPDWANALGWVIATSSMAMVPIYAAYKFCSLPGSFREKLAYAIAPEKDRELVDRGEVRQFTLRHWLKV

SMILES | bioavailability [2] [%] | fraction unbound [3] | Cmax [5] [nM] | fraction unbound [7] | Vd [8] [L/kg] | clearance [9] [mL/min/kg] | Cmax [10] [nM] | logD [12] | IC50 [13] [nM] | Activity (Mus musculus [15]) | Cmax [16] [nM] | clearance [19] [mL/min/kg] | Vd [20] [L/kg] | Papp A→B at 10 µM (MDR1 [23]) [×10⁻⁶ cm/s] | fraction unbound [24] | clearance [25] [mL/min/kg] | Vd [26] [L/kg] | further results
Cc1[nH]c2ccccc2c1C[C@@H](NC(=O)[C@@H](N)Cc1c[nH]cn1)C(=O)N[C@@H](C)C(=O)N[C@@H](Cc1c[nH]c2ccccc12)C(=O)N[C@H](Cc1ccccc1)C(=O)N[C@@H](CCCCN)C(N)=O (H-H[dTrp(2-Me)]AW[dF]K-NH2) | – | – | – | – | – | – | – | – | – | – | – | – | – | – | – | – | – | Activity (Mus musculus [1]): Active
CN1CCC(S(=O)(=O)c2ccc3nc(NC(=O)NC(=O)c4cc(N5CCOCC5)ccc4Cl)sc3c2)CC1 | 31 | 0.002 | 4500 | 0.016 | 0.4 | 1.9 | 6500 | 2.3 | 39 | inactive | 1000 | 10 | 0.4 | 5.4 | 0.009 | 1.8 | 0.7 | F (Rattus norvegicus): 171%; Ki [4]: 290 nM; inhibition (INH) [6]: Not Active; Activity (Mus musculus [11]): inactive; Activity (Mus musculus [14]): Active; bioavailability [17]: 25%; Kp at 6 h [18]: 0.21; Cmax [21]: 8000 nM; Ki [22]: 52 nM
CN1CCC(S(=O)(=O)c2ccc3nc(NC(=O)NC(=O)c4cc(N5CCCC5)c(C#N)cc4Cl)sc3c2)CC1 | – | – | – | – | – | – | 840 | 3 | – | – | – | – | – | 3 | – | – | – | Kp uu at 6 h [27]: 0.38; Kp at 6 h [28]: 0.072; efflux ratio at 10 µM (MDR1 [29]): 0.47; IC50 [30]: 0.4 nM
CN1CCN(CCCS(=O)(=O)c2ccc3nc(NC(=O)NC(=O)c4cc(N5CCOCC5)ccc4Cl)sc3c2)CC1 | 87 | 0.0035 | 580 | 0.0078 | 0.8 | 2.6 | – | 1.7 | 1.1 | inactive | 11000 | 0.69 | 0.3 | 0.53 | 0.006 | 2.9 | 0.9 | bioavailability [31]: 30%; Cmax [32]: 1200 nM; Activity (Mus musculus [33]): Active; IC50 [34]: 3.4 nM; bioavailability [35]: 50%; Cmax [36]: 1300 nM; Activity (Mus musculus [37]): inactive; Kp at 1 h [38]: < 0.03
